# Source: ChEMBL document CHEMBL4834402, “Discovery of TAK-981, a First-in-Class Inhibitor of SUMO-Activating Enzyme for the Treatment of Cancer” (J Med Chem, 2021)
# Assays:
# OCI-Ly10 = experiment: Cytotoxicity against human OCI-LY10 cells assessed as reduction in cell viability after 72 hrs by CellTiter-Glo luminescent assay; type: functional, cell-based; conditions: OCI-Ly10, 72 h
# [1] = Volume of distribution at steady state in rat blood at 1 mg/kg, iv; type: ADME, organism-based; conditions: read-out: Vdss
# [2] = Oral bioavailability in rat plasma at 10 mg/kg; type: ADME, organism-based
# SUMO-activating enzyme [3] = target: T1, SUMO-activating enzyme (Homo sapiens, UniProt Q9UBT2); experiment: Inhibition of recombinant SAE (unknown origin) assessed as reduction in transfer of SUMO1 to UBC9 using SUMO1 as a substrate in presence of ATP at Km concentration by HTRF assay; type: protein-complex assay
# T1 sequence (Q9UBE0 whole entry): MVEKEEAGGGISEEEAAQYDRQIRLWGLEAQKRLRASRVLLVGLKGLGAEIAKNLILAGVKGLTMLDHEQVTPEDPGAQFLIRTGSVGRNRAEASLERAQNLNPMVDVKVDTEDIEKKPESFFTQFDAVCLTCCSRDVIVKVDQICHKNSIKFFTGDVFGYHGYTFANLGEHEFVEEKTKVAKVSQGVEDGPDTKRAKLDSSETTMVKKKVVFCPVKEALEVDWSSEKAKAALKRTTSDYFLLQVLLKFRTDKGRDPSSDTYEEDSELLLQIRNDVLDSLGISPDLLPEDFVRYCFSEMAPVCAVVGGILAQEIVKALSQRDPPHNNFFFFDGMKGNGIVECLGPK
# T1 sequence (Q9UBT2 whole entry): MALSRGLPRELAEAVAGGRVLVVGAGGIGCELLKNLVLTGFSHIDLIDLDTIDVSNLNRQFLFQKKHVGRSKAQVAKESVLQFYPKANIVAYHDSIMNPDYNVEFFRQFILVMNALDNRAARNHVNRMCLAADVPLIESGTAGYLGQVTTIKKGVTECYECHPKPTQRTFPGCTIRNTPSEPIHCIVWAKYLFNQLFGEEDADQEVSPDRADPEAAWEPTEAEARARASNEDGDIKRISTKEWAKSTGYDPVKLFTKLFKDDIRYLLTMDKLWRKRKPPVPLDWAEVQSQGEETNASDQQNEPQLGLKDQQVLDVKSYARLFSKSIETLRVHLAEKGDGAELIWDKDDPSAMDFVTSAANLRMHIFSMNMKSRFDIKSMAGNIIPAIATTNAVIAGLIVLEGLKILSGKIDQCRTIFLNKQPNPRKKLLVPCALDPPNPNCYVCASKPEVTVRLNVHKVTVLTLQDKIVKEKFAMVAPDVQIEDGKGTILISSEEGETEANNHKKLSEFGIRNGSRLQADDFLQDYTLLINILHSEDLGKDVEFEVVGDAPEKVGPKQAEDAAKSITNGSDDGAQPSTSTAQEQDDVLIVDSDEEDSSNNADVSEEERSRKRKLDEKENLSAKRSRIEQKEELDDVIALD
# Procedure, shortened: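 HTRF transthiolation assay measuring transfer of SUMO1 to UBC9, the E2 for SAE.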
# [4] = Efflux ratio of apparent permeability across basolateral to apical side over apical to basolateral side in human Caco-2 cells; type: ADME, cell-based
# [5] = Volume of distribution at steady state in rat plasma at 1 mg/kg, iv; type: ADME, organism-based; conditions: read-out: Vdss
# NEDD8 activating enzyme [6] = target: T2, NEDD8 activating enzyme (Homo sapiens, UniProt Q8TBC4); experiment: Inhibition of recombinant NAE (unknown origin) in presence of ATP at Km concentration by HTRF assay; type: protein-complex assay
# T2 sequence (Q8TBC4 whole entry): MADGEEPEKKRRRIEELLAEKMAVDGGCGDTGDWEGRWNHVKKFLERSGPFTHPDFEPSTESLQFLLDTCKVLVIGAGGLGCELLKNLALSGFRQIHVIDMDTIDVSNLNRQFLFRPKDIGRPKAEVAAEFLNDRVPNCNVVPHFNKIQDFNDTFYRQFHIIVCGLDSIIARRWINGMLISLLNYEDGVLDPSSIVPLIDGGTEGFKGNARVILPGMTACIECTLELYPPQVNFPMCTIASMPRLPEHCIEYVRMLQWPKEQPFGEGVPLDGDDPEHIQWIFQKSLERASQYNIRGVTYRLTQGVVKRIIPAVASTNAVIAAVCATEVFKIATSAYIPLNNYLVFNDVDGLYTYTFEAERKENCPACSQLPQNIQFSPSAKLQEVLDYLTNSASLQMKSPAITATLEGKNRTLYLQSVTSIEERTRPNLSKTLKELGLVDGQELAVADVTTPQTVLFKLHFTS
# T2 sequence (Q13564 whole entry): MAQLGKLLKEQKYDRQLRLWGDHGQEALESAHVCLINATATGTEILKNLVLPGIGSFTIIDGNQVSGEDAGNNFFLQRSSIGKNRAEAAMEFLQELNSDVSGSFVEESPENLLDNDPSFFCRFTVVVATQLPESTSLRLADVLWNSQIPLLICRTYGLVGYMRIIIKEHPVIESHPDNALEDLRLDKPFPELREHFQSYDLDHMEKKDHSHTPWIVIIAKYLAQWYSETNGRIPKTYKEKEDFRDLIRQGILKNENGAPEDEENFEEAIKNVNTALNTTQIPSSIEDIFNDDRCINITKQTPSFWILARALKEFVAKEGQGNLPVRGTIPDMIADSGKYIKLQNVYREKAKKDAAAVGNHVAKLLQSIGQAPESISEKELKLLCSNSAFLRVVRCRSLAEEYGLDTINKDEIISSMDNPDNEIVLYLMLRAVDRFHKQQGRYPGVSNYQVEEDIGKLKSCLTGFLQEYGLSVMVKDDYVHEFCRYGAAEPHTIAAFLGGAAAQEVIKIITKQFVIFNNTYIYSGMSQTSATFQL
# [7] = Half life in rat blood at 1 mg/kg, iv; type: ADME, organism-based
# [8] = Lipophilicity, logD of compound at pH 7.4; type: physicochemical; conditions: buffer
# [9] = Apparent permeability across basolateral to apical side in human Caco2 cells; type: ADME, cell-based; conditions: Caco-2
# [10] = Apparent permeability across apical to basolateral side in human Caco2 cells; type: ADME, cell-based; conditions: Caco-2
# [11] = AUC in rat plasma at 1 mg/kg, iv; type: ADME, organism-based; design: dose 1 mg/kg
# Carbonic anhydrase 2 = Carbonic anhydrase 2 (Homo sapiens, UniProt P00918); experiment: Inhibition of recombinant human CA2 expressed in Escherichia coli using fluorescein diacetate as substrate at […] by fluorometric esterase assay
# Carbonic anhydrase 1 = Carbonic anhydrase 1 (Homo sapiens, UniProt P00915); experiment: Inhibition of human erythrocyte CA1 using fluorescein diacetate as substrate at […] by fluorometric esterase assay
# Sequence of Carbonic anhydrase 1 (P00915 whole entry): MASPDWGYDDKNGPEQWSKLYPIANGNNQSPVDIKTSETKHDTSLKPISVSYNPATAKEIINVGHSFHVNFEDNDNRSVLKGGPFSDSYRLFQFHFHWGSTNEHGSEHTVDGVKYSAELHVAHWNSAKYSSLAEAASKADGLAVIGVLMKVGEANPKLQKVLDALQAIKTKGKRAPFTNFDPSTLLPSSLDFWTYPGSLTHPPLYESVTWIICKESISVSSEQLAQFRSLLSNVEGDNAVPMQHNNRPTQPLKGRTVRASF
# [12] = AUC in rat blood at 10 mg/kg, po; type: ADME, organism-based; design: dose 10 mg/kg
# [13] = Clearance in rat plasma at 1 mg/kg, iv; type: ADME, organism-based; conditions: in vivo
# [14] = Solubility of compound in 10% hydroxypropyl-beta-cyclodextrin after 24 hrs; type: physicochemical
# [15] = Inhibition of recombinant UAE (unknown origin) in presence of ATP at Km concentration by HTRF assay; design: species or system Homo sapiens
# [16] = Dissociation constant , pKa of the compound; type: physicochemical
# [17] = AUC in rat plasma at 10 mg/kg, po; type: ADME, organism-based; design: dose 10 mg/kg
# [18] = Oral bioavailability in rat blood at 10 mg/kg; type: ADME, organism-based
# HCT-116 = experiment: Cytotoxicity against human HCT116 cells assessed as reduction in cell viability after 72 hrs by CellTiter-Glo luminescent assay; type: functional, cell-based; conditions: HCT-116, 72 h
# [19] = Clearance in rat blood at 1 mg/kg, iv; type: ADME, organism-based; conditions: in vivo
# [20] = AUC in rat blood at 1 mg/kg, iv; type: ADME, organism-based; design: dose 1 mg/kg
# SUMO-activating enzyme [21] = target: T1, SUMO-activating enzyme; experiment: Inhibition of SAE in human HCT116 cells assessed as reduction in redistribution of SUMO2/3 proteins from nucleus to cytosol incubated for 4 hrs by immunofluorescence assay; type: cell-based, HCT-116
# Procedure, shortened: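 HCT-116 cells exposed to compound across a concentration range for 4 h, then stained with anti-SUMO2/3 monoclonal antibody. Automated imaging scored the nuclear (inner) to cytoplasmic (outer) SUMO2/3 ratio. IC50 taken from the dose response.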
# [22] = Half life in rat plasma at 1 mg/kg, iv; type: ADME, organism-based
# [23] = Inhibition of UAE (unknown origin) using Ub as substrate incubated for 60 mins in presence of ATP and PPi by pyrophosphate exchange assay; design: species or system Homo sapiens
# Procedure, shortened: (§1)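 Pyrophosphate exchange assay of E1 activity at 1 mM ATP. Substrates were SUMO1 or SUMO2 for SAE, Ub for UAE and Nedd-8 for NAE.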
# SUMO-activating enzyme [24] = target: T1, SUMO-activating enzyme; experiment: Inhibition of SAE (unknown origin) using SUMO2 as substrate incubated for 60 mins in presence of ATP and PPi by pyrophosphate exchange assay; type: protein-complex assay; procedure, shortened: as §1
# SUMO-activating enzyme [25] = target: T1, SUMO-activating enzyme; experiment: Inhibition of SAE in human HCT116 cells assessed as reduction in conjugation of SUMO proteins to UBC9 by Western blot analysis; type: cell-based, HCT-116
# Procedure, shortened: (§2)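 HCT116 cells, quantitative Western blot of E2–UBL conjugates. Read-outs were SUMO–UBC9 for SAE, ubiquitin–[…] for UAE and Nedd-8–[…] for NAE.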
# NEDD8 activating enzyme [26] = target: T2, NEDD8 activating enzyme; experiment: Inhibition of NAE (unknown origin) using Nedd-8 as substrate incubated for 60 mins in presence of ATP and PPi by pyrophosphate exchange assay; type: protein-complex assay; procedure, shortened: as §1
# SUMO-activating enzyme [27] = target: T1, SUMO-activating enzyme; experiment: Inhibition of SAE (unknown origin) using SUMO1 as substrate incubated for 60 mins in presence of ATP and PPi by pyrophosphate exchange assay; type: protein-complex assay; procedure, shortened: as §1
# NEDD8 activating enzyme [28] = target: T2, NEDD8 activating enzyme; experiment: Inhibition of NAE in human HCT116 cells assessed as reduction in conjugation of Nedd8 […] by Western blot analysis; type: cell-based, HCT-116; procedure, shortened: as §2
smiles,measurement,setting,value
Cc1sc(C(=O)c2cncnc2N[C@@H]2C[C@H](COS(N)(=O)=O)[C@@H](O)C2)cc1C1OCCc2ccc(Cl)cc21 (stereo in doubt),EC50,OCI-Ly10,4 nM
same,Vd,[1],0.2 L/kg
same,bioavailability,[2],18%
same,IC50,SUMO-activating enzyme [3],0.4 nM
same,efflux ratio,[4],> 16
same,Vd,[5],5 L/kg
same,IC50,NEDD8 activating enzyme [6],386 nM
same,half-life,[7],4 h
same,logD,[8],1.9
same,Papp B→A,[9],64 ×10⁻⁶ cm/s
same,Papp A→B,[10],4 ×10⁻⁶ cm/s
same,AUC,[11],0.3 µM·h
same,IC50,Carbonic anhydrase 2,10 nM
same,IC50,Carbonic anhydrase 1,50 nM
same,AUC,[12],24.1 µM·h
same,clearance,[13],86.7 mL/min/kg
same,solubility at 24 h,[14],100 µg/mL
same,IC50,[15],> 1000 nM
same,pKa,[16],3.5
same,AUC,[17],0.6 µM·h
same,bioavailability,[18],19%
same,EC50,HCT-116,110 nM
same,clearance,[19],1.67 mL/min/kg
same,AUC,[20],12.5 µM·h
same,IC50,SUMO-activating enzyme [21],3 nM
same,half-life,[22],1.5 h
NS(=O)(=O)OC[C@H]1C[C@@H](Nc2ncncc2C(=O)c2ccn(Cc3ccccc3)n2)C[C@@H]1O,IC50,SUMO-activating enzyme [3],2 nM
same,IC50,[23],> 1000 nM
same,IC50,NEDD8 activating enzyme [6],190 nM
same,IC50,SUMO-activating enzyme [24],69 nM
same,IC50,SUMO-activating enzyme [25],13 nM
same,IC50,[15],> 1000 nM
same,IC50,NEDD8 activating enzyme [26],2600 nM
same,IC50,SUMO-activating enzyme [27],11 nM
same,IC50,NEDD8 activating enzyme [28],> 5000 nM
same,IC50,SUMO-activating enzyme [21],71 nM
